Experimental findings from ChEMBL document CHEMBL1129996, “1-Aryl-3,5-dihydro-4H-2,3-benzodiazepin-4-ones: novel AMPA receptor antagonists” (J Med Chem, 1997) are described below.

Data set [1] is described as follows: Motor toxicity in 50% of mice on locomotion assessed by Rotarod test following 30 min ip administration. The format is organism-based. The conditions noted are these: mouse, in vivo. An outline of the steps:
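Male Swiss mice (20-26 g, 48-54 days), groups of 10, trained on rotarod (3 cm, 8 rpm); tested 30 min after ip dosing. Impairment = failure to stay on for 2 min; TD50 (95% confidence limits) by Litchfield-Wilcoxon.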
For orientation: In the rotarod test animals must keep their balance on a rotating rod.

In data set [2] the test system is Mus musculus. Kind of data set: Pentylenetetrazole-induced seizures in Swiss mice after 45 min pretreatment at a dose range 10-150 uM/kg. The data set is classed as functional.
Data set [3] can be described thus: Therapeutic index it is the ratio between TD50 and ED50 (from the clonic phase of the audiogenic seizures). The conditions noted are these: read-out: TI. An outline of the steps: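 Therapeutic index computed as rotarod TD50 divided by ED50 for the clonic phase of audiogenic seizures in DBA/2 mice.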
In data set [4] the test system is Mus musculus. In words: Anticonvulsant activity against the maximal electroshock in Swiss mice after 45 minutes pretreatment at a dose range 10-150 uM/kg. The data set is classed as functional. An outline of the steps: (§1)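 Swiss mice dosed ip in 50% DMSO/50% saline 45 min before ear-clip electroshock (50 mA, 20 ms pulses, 35 Hz, 400 ms). Protection = abolition of tonic hindlimb extension. Usually 4-5 doses with 8-10 mice each; ED50 (95% confidence limits) by Litchfield-Wilcoxon.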

For data set [5], the system named is Mus musculus. Kind of data set: Anticonvulsant activity against tonic phase of the audiogenic seizures in DBA / 2 mice 30 min after ip administration at a dose range 10-133 uM/kg. The conditions noted are these: 0.5 h. The format is functional. An outline of the steps:
(§2)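 Groups of 10 DBA/2 mice of either sex; drug ip (0.1 mL/10 g) as fresh solution in 50% DMSO/50% saline, 30 min before auditory stimulation (12-16 kHz, 109 dB, 60 s or until tonic extension) under perspex dome after 60 s habituation. Latency and incidence of wild running, clonic and tonic phases scored; ED50 (95% confidence limits) by Litchfield-Wilcoxon.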

The nature of data set [6]: Relative lipophilicity of compound. The format is physicochemical. The conditions noted are these: reversed-phase TLC, acetone/water 2:1. An outline of the steps: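 Reversed-phase TLC type lipophilicity: plates dried 105 °C 1 h, mobile phase acetone:water 2:1, 1 µL of 3 mg/mL CHCl3 solution spotted; five runs with varied positions, mean Rf converted as Rm = log[(1/Rf) - 1].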

Data set [7] concerns Mus musculus. Kind of data set: Anticonvulsant activity against clonic phase of the audiogenic seizures in DBA / 2 mice 30 min after ip administration at a dose range 10-133 uM/kg. To be noted: 0.5 h. The data set is classed as functional. An outline of the steps: as §2
Data set [8] relates to Mus musculus. Kind of data set: Anticonvulsant activity against the tonic seizures induced by icv injection of AMPA in DBA / 2 mice at a dose range of 10-66 uM/kg. To be noted: central. The format is functional.
The subject of data set [9] is Mus musculus. In words: Anticonvulsant activity against the clonic seizures induced by icv injection of AMPA in DBA / 2 mice at a dose range of 10-66 uM/kg. The format is functional. To be noted: central.
Data set [10] is filed under the species Mus musculus. In words: Audiogenic seizures after concomitant treatment with Flumazenil (24.72 uM) in DBA / 2 mice tonic phase. The format is functional.
Data set [11] has as its system Mus musculus. In words: Anticonvulsant activity against tonic phase of the audiogenic seizures in DBA / 2 mice 30 min after ip administration at a dose range 10-66 uM/kg. The format is functional. The conditions noted are these: 0.5 h. An outline of the steps:
as §2

For data set [12], the species on record is Mus musculus. Kind of data set: Audiogenic seizures after concomitant treatment with Flumazenil (24.72 uM) in DBA / 2 mice clonic phase. The format is functional.
Data set [13] is filed under the species Mus musculus. In words: Audiogenic seizures after concomitant treatment with Flumazenil (8.24 uM) in DBA / 2 mice tonic phase. The format is functional.
Data set [14] concerns Mus musculus. In words: Anticonvulsant activity against clonic phase of the audiogenic seizures in DBA / 2 mice 30 min after ip administration at a dose range 10-66 uM/kg. To be noted: 0.5 h. The format is functional. An outline of the steps:
as §2

The species entered for data set [15] is Mus musculus. Kind of data set: Audiogenic seizures after concomitant treatment with Flumazenil (8.24 uM) in DBA / 2 mice clonic phase. The format is functional.
Data set [16] has as its system Mus musculus. Kind of data set: Audiogenic seizures after pretreatment with Aniracetam in DBA / 2 mice tonic phase at a dose range of 10-200 uM/kg. The data set is classed as functional. An outline of the steps:
(§3)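 DBA/2 mice pretreated with aniracetam 50 nmol icv 60 min before auditory testing, with ip 2,3-benzodiazepine; audiogenic clonic and tonic phases scored; ED50 by Litchfield-Wilcoxon.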

Data set [17] deals with Mus musculus. Kind of data set: Anticonvulsant activity against the tonic seizures induced by icv injection of AMPA in DBA / 2 mice at a dose range of 10-100 uM/kg. The data set is classed as functional. The conditions noted are these: central.
For data set [18], the system named is Mus musculus. Kind of data set: Audiogenic seizures after pretreatment with Aniracetam in DBA / 2 mice clonic phase at a dose range of 10-200 uM/kg. The data set is classed as functional. An outline of the steps:
as §3

Data set [19] concerns Mus musculus. In words: Anticonvulsant activity against tonic phase of the audiogenic seizures in DBA / 2 mice 30 min after ip administration at a dose range 3.3-100 uM/kg. The format is functional. The conditions noted are these: 0.5 h. An outline of the steps:
as §2

The subject of data set [20] is Mus musculus. Kind of data set: Anticonvulsant activity against the clonic seizures induced by icv injection of AMPA in DBA / 2 mice at a dose range of 10-100 uM/kg. The format is functional. The conditions noted are these: central.
In data set [21] the test system is Mus musculus. Kind of data set: Anticonvulsant activity against clonic phase of the audiogenic seizures in DBA / 2 mice 30 min after ip administration at a dose range 3.3-100 uM/kg. The data set is classed as functional. To be noted: 0.5 h. An outline of the steps:
as §2

For data set [22], the system named is Mus musculus. In words: Anticonvulsant activity against the maximal electroshock in Swiss mice after 45 minutes pretreatment at a dose range 10-100 uM/kg. The data set is classed as functional. An outline of the steps: as §1
(The maximal electroshock test induces tonic seizures with an electrical stimulus.)

The test system of data set [23] is Mus musculus. In words: Anticonvulsant activity against clonic phase of the audiogenic seizures in DBA / 2 mice 30 min after ip administration at a dose range 3.3-66 uM/kg. The format is functional. To be noted: 0.5 h. An outline of the steps: (§4)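 Groups of 10 DBA/2 mice of either sex, dosed ip (0.1 mL/10 g) with fresh solution in 50% DMSO/50% saline; 30 min later exposed under a perspex dome (after 60 s habituation) to 12-16 kHz, 109 dB sound for 60 s or until tonic extension. Scored for latency and incidence of wild running, clonus, tonus; ED50 (95% limits) by Litchfield-Wilcoxon.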

The test system of data set [24] is Mus musculus. Kind of data set: Pentylenetetrazole-induced seizures in Swiss mice after 45 min pretreatment at a dose range 10-100 uM/kg. The data set is classed as functional. An outline of the steps: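 Male Swiss mice (20-26 g), compound ip in 50% DMSO/50% saline 45 min before sc pentylenetetrazole at CD97 (85 mg/kg), then observed 30 min. Protection is absence of clonic spasms lasting at least 5 s. Typically 4-5 doses, 8-10 mice per dose. ED50 with 95% confidence limits by Litchfield and Wilcoxon.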

Data set [25] has as its system Mus musculus. In words: Anticonvulsant activity against tonic phase of the audiogenic seizures in DBA / 2 mice 30 min after ip administration at a dose range 3.3-66 uM/kg. The format is functional. The conditions noted are these: 0.5 h. An outline of the steps: as §4

Values joined by “and” are separate entries in the source; they are usually repeats but may differ in a detail not shown here. Equal values may be shown once.

In [1], `COc1cc2c(cc1OC)C(c1ccc(Br)cc1)=NNC(=O)C2` had a TD50 at 0.5 h of 226 µmol/kg. The ED50 was over 150 µmol/kg in the data set with Mus musculus [2]; 123 µmol/kg in the data set on Mus musculus [4]; 82.5 µmol/kg and 30.7 mg/kg with Mus musculus [5]; 110 µmol/kg and 41.2 mg/kg in the data set on Mus musculus [7]. The therapeutic index (TD50/ED50) in data set [3] is 2. Further, the Rm in [6] stood at 0.052.

Take `COc1cc2c(cc1OC)C(c1cccc(N)c1)=NNC(=O)C2`: the ED50 in the data set with Mus musculus [8] is 27.8 µmol/kg; in the data set on Mus musculus [9], 30.9 µmol/kg; in the data set filed under Mus musculus [10], 17.5 µmol/kg; with Mus musculus [11], 18.3 µmol/kg and 5.69 mg/kg; in the data set filed under Mus musculus [12], 29.2 µmol/kg; in the data set listed under Mus musculus [13], 18.2 µmol/kg. Further, the ED50 in the data set on Mus musculus [14] is 19.3 µmol/kg and 6 mg/kg; in the data set filed under Mus musculus [15], 21 µmol/kg. In [1], this molecule registered a TD50 at 0.5 h of 51.5 µmol/kg. The therapeutic index (TD50/ED50) in [3] came to 2.7. Besides, the Rm in data set [6] is listed as -0.525.

Take `COc1cc2c(cc1OC)C(c1ccc(N)cc1)=NNC(=O)C2`: the 50% effective dose (ED50) in the data set with Mus musculus [16] stood at 58.2 µmol/kg; with Mus musculus [17], 25 µmol/kg; in the data set listed under Mus musculus [10], 10.2 µmol/kg; with Mus musculus [18], 65.2 µmol/kg; in the data set with Mus musculus [2], 22.6 µmol/kg; in the data set listed under Mus musculus [12] it was 12 µmol/kg. Further, the median effective dose (ED50) is 12 µmol/kg in the data set filed under Mus musculus [13]; 12.6 µmol/kg and 3.92 mg/kg in the data set on Mus musculus [19]; 32.1 µmol/kg with Mus musculus [20]; 15.9 µmol/kg in the data set with Mus musculus [4]; 14.1 µmol/kg in the data set filed under Mus musculus [15]; 15 µmol/kg and 4.66 mg/kg in the data set on Mus musculus [21]. The molecule also came in with a TD50 at 0.5 h in [1] of 56.8 µmol/kg. Moreover, the therapeutic index (TD50/ED50) in data set [3] worked out at 3.8. In data set [6], this molecule showed a Rm of -0.602.

Take `CC1=NN=C(c2ccc(N)cc2)c2cc3c(cc2C1)OCO3` [GYKI-52466]: the ED50 in the data set with Mus musculus [16] is 100 µmol/kg; with Mus musculus [17], 40.5 µmol/kg; in the data set on Mus musculus [22], 35.7 µmol/kg; in the data set listed under Mus musculus [10], 29.7 µmol/kg; with Mus musculus [18] it was 134 µmol/kg; with Mus musculus [23], 35.8 µmol/kg and 10.5 mg/kg. In addition, the ED50 in the data set filed under Mus musculus [12] was 39.5 µmol/kg; in the data set filed under Mus musculus [13], 26.7 µmol/kg; in the data set with Mus musculus [24], 68.3 µmol/kg; in the data set on Mus musculus [20] it was 57.5 µmol/kg; in the data set with Mus musculus [25] it was 25.3 µmol/kg and 7.41 mg/kg; in the data set listed under Mus musculus [15] it was 37.8 µmol/kg. The molecule also registered a TD50 at 0.5 h in data set [1] of 76.1 µmol/kg. The molecule also showed a Rm in [6] of -0.298.

As usually defined, the TD50 is the 50% point of the dose-response relation for the toxic effect studied. High values mean lower toxicity, low ones greater toxicity. For orientation: ED50 means the dose at which the effect has come halfway, by size or by number of responders.
